Fewer inactive variants are shown than the library holds.
B1: tRNA (parent)
chain: GUUCCGUUGGCGUAAUGGUAACGCGUCUCCCUCCUAAGGAGAAGACUGCGGGUUCGAGUCCCGUACGGAACG

Variants of: B1
Experiment: yeast fitness relative to wild type (ratio to wild type); higher = fitter; tRNA-Arg(CCU), competitive growth, 37 C, YPD
In short: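 Changes in genotype frequencies gave Darwinian fitness relative to wild type. Frequencies were read by 100-nucleotide paired-end sequencing of gene amplicons before and after pooled Saccharomyces cerevisiae strains, carrying tRNA-Arg(CCU) gene variants at the native locus, were competed in YPD at 37°C for 24 hours in six replicates. A genotype was kept only with ≥ 100 starting reads, and estimates < 0.5 were set to 0.5.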

Going from GUUGCGUUGGCGUAAUGGUAACGCGUCUCCCUCCUAACGAGAAGACUGCGGGUUCGAGUCCCAUACGCGACG [C4G G38C G63A G68C A69G] to GUUCCGUUGGCGUAAUGGUAACGCGUCUCCCUCAUAAGGAGAAGACUGCGGGUUCGAGUCCCGUACAGAACG [C34A G67A], the yeast fitness rises from ≤ 0.5 to 0.652.

Compared with GUUCCGUUGGCGUAAUAGUAACGAGUCUCUCUCCUAAGGAAAAGCCUGCGGGUUCGACUCCCGUACGGAACG [G17A C24A C30U G41A A45C G58C], GUUCCGUUGGCGUAAAGGUAACGCGUGUCCCUCCUAAGGAGAAGACUGAGGGUUCGAGUCCCGUACGGGACG [U16A C27G C49A A69G] is higher in yeast fitness: ≤ 0.5 for the first, 0.532 for the second.

Going from GUUCCGUAGGCGUAAUGGUAACGCGUCUGCCUCCUAAGGAGAAGACUGCGGGUUCGAGUCCGGUACGGAACG [U8A C29G C62G] to GUUCCGUUGGCGUAAUGGUAACGCGUCUCCCUCCCAAGGAGCAGACUGCGGCCUCGAGUCCCGUACGUAACG [U35C A42C G52C U53C G68U], the yeast fitness falls from 0.576 to ≤ 0.5.

First: GUUACGUUGGCGUAAUGGUAACGCGUCUGCCUCCUUAGGAGAAGACUGCGGGCUCGAGUCCCGUACGGAACG [C4A C29G A36U U53C]
Second: GUUCCGAUGGCCUAAUGGUAACGCGUCUCCCUCCUAAGGAGAAGACUGCGGGUGCGAGUCCCGUACGGAACG [U7A G12C U54G]
The yeast fitness of the first is lower: ≤ 0.5 for the first, 0.673 for the second.

GUUCCGGUGGCGUAGUGGUAACGCGUUUCCCUCCUAAGGAGAAGACUGCGGGUUCGAGUCCCGUACGAAACG [U7G A15G C27U G68A] and GUUCCGUUGGCGAAAUGGUAACGCGUCUCCCUCUUAAGGUGAAGACUGCGGGUUCGAGUCCCGUCCGGAACG [U13A C34U A40U A65C] cannot be ordered by yeast fitness: ≤ 0.5 for the first, ≤ 0.5 for the second.

Compared with GUUCCGUUGGCGUAAUGCUAACGCGUAUCCCUCCUAAGGAGAAGACUGCGGGUUCGAGUCCCGUACGGAACG [G18C C27A], GUUCUGUUGGCGUAAUGGUAACGCGUCUGCCUCCUAAGGAGAAGACUGCGGGUUCGAGUCCCGUACGAAACG [C5U C29G G68A] is lower in yeast fitness: 0.555 for the first, ≤ 0.5 for the second.

GUUCCGUUACCGUAAUGGUAACGCCUCUCCCUUCUAAGGAGAAGACUGCGGGUUCGAGUCCCGUACGGAACG [G9A G10C G25C C33U] and GUUCCGUUGGCGUAAUGGUAACGCGUCUCCCUCCUAAGGAGAAGACUGCGGGUUCGAGGCCCGUCAGGAACG [U59G A65C C66A] cannot be ordered by yeast fitness: ≤ 0.5 for the first, ≤ 0.5 for the second.

Going from GUUCCGUUGGCGUAAUCGUAACGCGUCUCCCUCCUAAGGAGAAGACUGCGGGUUCGAGUCCCGUACAGAACG [G17C G67A] to GUUCCGUUGGCGUAAUGGCAACGCGUCUCCCUCCUAAGGAGAAGACUGCGGGUUCGAGUCCCGUACUGAACG [U19C G67U], the yeast fitness rises from 0.67 to 1.07.

Compared with GAUCCGUUGGCGUUAUGGUAACGUGUCUCCCGCCUAAGGAGAAGACUGCGGGUUCGAGUCCCGUACGGAACG [U2A A14U C24U U32G], GUUCGGUUGGCGUAAUGGUAACGCGUCUCCCUCGUAAGGAGAAGACUGCGGGUUCGAGUCCCGUACGGAACG [C5G C34G] is lower in yeast fitness: 0.672 for the first, 0.62 for the second.

Going from GUUCUGUUGGCGUAAUGGUAACGCGUCUCCCUCCUAAGGAGAACACUGUGGGUUCGAGUCCCGGACAGAACG [C5U G44C C49U U64G G67A] to GUUGCGUUGGCGUAAUGGUAACGCGUCUCCCUCCUAAGGAGAAGACUGCGGGUGCGAGUCCCGUACGGAACG [C4G U54G], the yeast fitness rises from 0.51 to 0.626.

First: GUUCCGUUGACGUAAUGGUAACGCGUCUCCCUCCUAAGGAGAAGACUGCGGGUUCGAAUCCCGUACGGUACG [G10A G58A A69U]
Second: GUUCCGUUGGCGUAAUAGUAAAGCGUCUCCCUCCUAAGGAGAAGCUUGCGGGUUCGAGUCACGUACGGAACG [G17A C22A A45C C46U C61A]
The yeast fitness of the first is higher: 0.54 for the first, ≤ 0.5 for the second.

GUCCCGUUGGCAUAAUGGUCACCCGUCUCCCUCCUAAGGAGAAGACUGCGGGUUCCAGUCCCGUCCGAAACG [U3C G12A A20C G23C G56C A65C G68A] and GUUCCGUUGGCGUAAUGGUAACGCGUCUCCCUCGUAAGGAGAAGACUGCAGGUUCGAGACCCGUACGGAACG [C34G G50A U59A] cannot be ordered by yeast fitness: ≤ 0.5 for the first, ≤ 0.5 for the second.

GUUCCGUUGGCGUAAUAGUAACGCGUCUCCCUCCAAAGGAGAAGACUGCGGGUGCGAGUCCCGUACGGAACG [G17A U35A U54G] and GUUCUGUUGGCGUAAUCCUAACGCGUCUCCCUCCUAAGGAGAAGACUGCGGGUUCGAGUGGCGUACGGAACG [C5U G17C G18C C60G C61G] cannot be ordered by yeast fitness: ≤ 0.5 for the first, ≤ 0.5 for the second.

GUUCCGUUGGCGUAAUCGUGACGCGUCUCGCUCCUAAGGAGAAGACUGCGGGUUCGAGUCCCGUUCGGAACG [G17C A20G C30G A65U] and GUUCCGUUGGCGUAAUGAUAAAGCGUCUCCCUCCUAAGGAGAAGACUGCGGGUUCGAGUCACGUGCGGAACG [G18A C22A C61A A65G] cannot be ordered by yeast fitness: ≤ 0.5 for the first, ≤ 0.5 for the second.

GUUCCGUUGGCGUAAUGGUAACGCGUGUCCCUCCUAAGGAGAAGACUGCGGGUUUGAGUCCCGUACCGAACG [C27G C55U G67C] and GUUCCGUUGGCGUAAUGGUAACGCGUCUCCCACCUAAGGAGAAGACUGAGGGCUCGAGUCCCGUAGGGAACG [U32A C49A U53C C66G] cannot be ordered by yeast fitness: ≤ 0.5 for the first, ≤ 0.5 for the second.

Going from GUUGCGUUGGCGUAAUGGUAACGCGUAUCCCUCCUAAGGAGAAGACUGCGGGUUCGAGUCCCGUACGGAACG [C4G C27A] to GCUCCGUUGCCGUAAUGGUAACGCGUCUCCCUCCUAAGGAAAAGACUGCCGGUUCGAGUCCCGUACGGAACG [U2C G10C G41A G50C], the yeast fitness falls from 0.734 to 0.585.

Going from GUUCCGUUGGCGUAAUGGUAACGCGUCUCUCUCCUAAGGAGAAGACUGCGGGUUCGAGUCCCAUACGGAACG [C30U G63A] to GUUCCGUUGGCGUAAUGGUCACGCGUCUCCCUCCUACGGAGAGGACUGCGGGUACGAGUCCCGUACGGAACG [A20C A37C A43G U54A], the yeast fitness falls from 0.729 to ≤ 0.5.

Going from GUUCCGUUGGCGUAAUGGUAACGCGUCUCCGUCCUAAGGAGAAGACUGCGCGUUCGAGUCCCGUAUGGAACG [C31G G51C C66U] to GUUCCGUUGGCGUAAUGGUAACAGGUCUCCCUCCUAAGGAGAAGACUGCGGGUUCGAGUCCCGUACGGAACG [G23A C24G], the yeast fitness falls from 0.566 to ≤ 0.5.

GUUCCGUUGGCGUAAUGGUAACCCGUCUCCCUUCUAAGGAGGCGACUGCGGGUUCGAGUCCCGAAAGGCCCG [G23C C33U A42G A43C U64A C66A A69C A70C] and GUUCGGUUGAGGUAAGGGUAACGCGUCUCCCUGCUAAGGAGAAGACUGCGGGUUCGAAUCCCGUGCGGAACG [C5G G10A C11G U16G C33G G58A A65G] cannot be ordered by yeast fitness: ≤ 0.5 for the first, ≤ 0.5 for the second.

From the RNAGym collection of RNA variant scans (doi:10.1126/science.aae0568)
